Data set [1] deals with T1, Amine oxidase [flavin-containing] A (Homo sapiens, UniProt P21397).
T1 sequence (P21397 whole entry): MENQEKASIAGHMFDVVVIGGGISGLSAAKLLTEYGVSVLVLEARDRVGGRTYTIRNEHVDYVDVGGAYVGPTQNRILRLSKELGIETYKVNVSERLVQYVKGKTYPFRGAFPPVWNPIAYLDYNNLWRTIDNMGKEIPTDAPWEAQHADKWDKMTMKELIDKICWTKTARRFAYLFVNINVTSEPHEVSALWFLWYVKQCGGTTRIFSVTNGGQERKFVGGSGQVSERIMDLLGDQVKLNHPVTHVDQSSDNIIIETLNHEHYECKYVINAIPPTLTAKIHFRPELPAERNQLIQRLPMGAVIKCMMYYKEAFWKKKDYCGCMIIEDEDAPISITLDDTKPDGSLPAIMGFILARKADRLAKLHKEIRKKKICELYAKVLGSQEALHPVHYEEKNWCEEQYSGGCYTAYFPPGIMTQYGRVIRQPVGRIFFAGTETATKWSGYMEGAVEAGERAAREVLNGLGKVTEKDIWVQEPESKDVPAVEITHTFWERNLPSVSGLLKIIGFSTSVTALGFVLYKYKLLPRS
Put plainly: Inhibition of recombinant human MAOA expressed in baculovirus infected insect cell microsomes using kynuramine as substrate assessed as formation of 4-hydroxyquinoline after 20 mins by fluorescence spectrophotometry. Set-up: species or system Microsome.

The species entered for the next data set is Homo sapiens. Briefly: Selectivity index, ratio of Ki for recombinant human MAOB to Ki for recombinant human MAOA. The essentials: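 Recombinant human MAO-A and MAO-B in insect-cell microsomes (0.0075 mg/mL), kynuramine 45 µM (A) or 30 µM (B), inhibitor 0–100 µM, 9 concentrations, DMSO 4% final, K-phosphate 100 mM pH 7.4 isotonic with KCl, 37 °C 20 min. NaOH stop, 4-hydroxyquinoline fluorescence (ex 310/em 400 nm). Duplicate IC50 fits converted to Ki; SI = Ki(MAO-B)/Ki(MAO-A).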

Data set [2] addresses T2, Amine oxidase [flavin-containing] B (Homo sapiens, UniProt P27338).
T2 sequence (P27338 whole entry): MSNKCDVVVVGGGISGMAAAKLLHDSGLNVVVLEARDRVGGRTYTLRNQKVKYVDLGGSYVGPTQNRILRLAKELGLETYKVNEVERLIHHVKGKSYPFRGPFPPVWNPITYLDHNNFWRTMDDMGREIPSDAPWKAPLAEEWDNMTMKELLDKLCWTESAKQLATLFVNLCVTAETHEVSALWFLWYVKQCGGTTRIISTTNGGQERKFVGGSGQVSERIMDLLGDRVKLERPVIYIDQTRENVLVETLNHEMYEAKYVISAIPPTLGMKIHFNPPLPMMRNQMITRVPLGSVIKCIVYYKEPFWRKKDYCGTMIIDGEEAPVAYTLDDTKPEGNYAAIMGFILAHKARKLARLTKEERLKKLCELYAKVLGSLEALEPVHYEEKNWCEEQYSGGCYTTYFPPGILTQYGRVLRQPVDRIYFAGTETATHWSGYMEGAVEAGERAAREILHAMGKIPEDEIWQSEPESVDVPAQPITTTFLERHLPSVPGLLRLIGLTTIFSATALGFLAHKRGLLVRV
Put plainly: Inhibition of recombinant human MAOB expressed in baculovirus infected insect cell microsomes using kynuramine as substrate assessed as formation of 4-hydroxyquinoline after 20 mins by fluorescence spectrophotometry. Also noted: species or system Microsome.

The target in data set [3] is T2, Amine oxidase [flavin-containing] B. Briefly: Ratio of 8-benzyloxycaffeine IC50 to compound IC50 for recombinant human MAOB expressed in baculovirus infected insect cell microsomes. Set-up: species or system Microsome.
The target of data set [4] is T1, Amine oxidase [flavin-containing] A. Briefly: Competitive inhibition of human recombinant MAOA expressed in baculovirus infected insect cell microsomes using kynuramine as substrate assessed as 4-hydroxyquinoline formation per min per mg protein by Lineweaver-Burk plot analysis. Set-up: species or system Microsome.
In data set [5] the target is T2, Amine oxidase [flavin-containing] B. Briefly: Competitive inhibition of human recombinant MAOB expressed in baculovirus infected insect cell microsomes using kynuramine as substrate assessed as 4-hydroxyquinoline formation per min per mg protein by Lineweaver-Burk plot analysis. Also noted: species or system Microsome.

This is an account of results in ChEMBL document CHEMBL1806454, “8-Aryl- and alkyloxycaffeine analogues as inhibitors of monoamine oxidase” (Eur J Med Chem, 2011).

SMILES strings stand for the structures.

One may read the IC50 as the midpoint of a concentration-inhibition curve. As usually defined, the Ki is a dissociation constant, usually derived from enzyme kinetics or from competition with a known ligand. Consider `CC(C)CCOc1nc2c(c(=O)n(C)c(=O)n2C)n1C`, for which the IC50 is 27.3 µM in data set [1] and 14100 nM in data set [2]. For the same molecule, the Ki turned out to be 9.57 µM in data set [1] and 10300 nM in data set [2]. In addition, the Ratio Ki in the data set filed under Homo sapiens came out at 1.08.

Take `Cn1c(=O)c2c(nc(Oc3ccccc3)n2C)n(C)c1=O`: in data set [1], the half-maximal inhibitory concentration (IC50) is 75.2 µM and the inhibition constant Ki came to 26.3 µM. In addition, the Ratio Ki in the data set listed under Homo sapiens is 0.3. In data set [2], the 50% inhibitory concentration (IC50) was 10700 nM and the Ki was found to be 7840 nM.

With `Cn1c(=O)c2c(nc(OCCc3ccccc3)n2C)n(C)c1=O`, in data set [1], the IC50 amounted to 15.9 µM and the inhibitory constant (Ki) was 5.57 µM. In addition, the Ratio Ki in the data set filed under Homo sapiens stood at 0.39. In data set [2], the IC50 came to 2940 nM and the Ki is 2160 nM.

Turning to `Cn1c(=O)c2c(nc(OCc3ccc(Br)cc3)n2C)n(C)c1=O`, the results for the half-inhibitory concentration (IC50) in data set [1] and in data set [2] were 1.3 µM and 62 nM, respectively. For the same molecule, the Ki stood at 0.46 µM in data set [1] and 45 nM in data set [2]. Further, the Ratio Ki in the data set filed under Homo sapiens was found to be 0.099. Moreover, the “Ratio IC50” value in data set [3] is recorded as 27.

In the case of `Cn1c(=O)c2c(nc(OCCOc3ccc(Cl)cc3)n2C)n(C)c1=O`, in data set [1], the Ki was determined as 0.64 µM.

Turning to `Cn1c(=O)c2c(nc(OCCCc3ccccc3)n2C)n(C)c1=O`, in data set [1], the IC50 is 69.3 µM and the inhibition constant (Ki) turned out to be 24.3 µM. Also, in the data set listed under Homo sapiens, the Ratio Ki is 0.019. Moreover, in data set [2], the 50% inhibitory concentration (IC50) came to 615 nM and the Ki was determined as 450 nM.

Consider `Cn1c(=O)c2c(nc(OCCOCc3ccccc3)n2C)n(C)c1=O`, for which, in data set [1], the IC50 was 168 µM and the Ki came out at 58.7 µM. Also, the Ratio Ki in the data set listed under Homo sapiens was determined as 0.047. Besides, in data set [2], the half-inhibitory concentration (IC50) was 3770 nM and the Ki worked out at 2760 nM.

Consider `Cn1c(=O)c2c(nc(OCC3CCCC3)n2C)n(C)c1=O`, for which, in data set [1], the IC50 came out at 22.8 µM and the inhibition constant Ki was 7.98 µM. For the same molecule, the Ratio Ki in the data set filed under Homo sapiens was found to be 1.46. Further, in data set [2], the IC50 came out at 15900 nM and the Ki is 11600 nM.

Turning to `Cn1c(=O)c2c(nc(OCC3CCCCC3)n2C)n(C)c1=O`, in data set [1], the IC50 is 18.4 µM and the Ki is 6.45 µM. The Ratio Ki in the data set filed under Homo sapiens was found to be 0.16. For the same molecule, in data set [2], the half-maximal inhibitory concentration (IC50) was 1360 nM and the Ki came to 1000 nM.

As to `CC(C)CCCCOc1nc2c(c(=O)n(C)c(=O)n2C)n1C`, in data set [1], the IC50 was found to be 15.2 µM and the Ki was 5.31 µM. Besides, the Ratio Ki in the data set listed under Homo sapiens came out at 0.053. Moreover, in data set [2], the IC50 came out at 381 nM and the Ki came out at 280 nM.

Consider `Cn1c(=O)c2c(nc(OCCOc3ccc(Br)cc3)n2C)n(C)c1=O`, for which the IC50 stood at 1.65 µM in data set [1] and 166 nM in data set [2]. For the same molecule, the Ki came out at 0.58 µM in data set [1], 1180 nM in data set [4], 120 nM in data set [2] and 88 nM in data set [5]. In addition, in the data set filed under Homo sapiens, the Ratio Ki turned out to be 0.207.

As to `Cn1c(=O)c2c(nc(OCC3CC=CCC3)n2C)n(C)c1=O` (stereo not given), the IC50 stood at 13.8 µM in data set [1] and 2990 nM in data set [2]. In addition, the results for the Ki in data set [1] and in data set [2] were 4.81 µM and 2190 nM, respectively. In addition, the Ratio Ki in the data set listed under Homo sapiens came out at 0.45.

As for `Cn1c(=O)c2c(nc(OCc3ccc(Cl)cc3)n2C)n(C)c1=O`, in data set [1], the 50% inhibitory concentration (IC50) stood at 1.34 µM and the Ki is 0.47 µM. Moreover, the Ratio Ki in the data set filed under Homo sapiens turned out to be 0.1. Besides, in data set [3], the “Ratio IC50” value is reported as 27. In data set [2], the IC50 was 65 nM and the inhibition constant Ki was 48 nM.

In the case of `Cn1c(=O)c2c(nc(OCCOc3ccccc3)n2C)n(C)c1=O`, in data set [1], the half-inhibitory concentration (IC50) was 20.4 µM and the Ki was 77.1 µM. In addition, the Ratio Ki in the data set listed under Homo sapiens was found to be 0.0036. In data set [2], the 50% inhibitory concentration (IC50) was 383 nM and the Ki turned out to be 280 nM.
